# SR-BI DiI-HDL act = SR-BI HDL lipid transfer activation; CHO ldlA[mSR-BI] cells, DiI-HDL uptake fluorescence, 3 h; 100 = double the neutral-control signal; activation, % at 12.5 µM; hit rate 0.096% among 320,000;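 active = mean replicate activation of at least 60% and every replicate at or above 60%; inconclusive = mean or all-replicate condition met, but not both; inactive = mean below 60% and not all replicates reaching 60%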;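 also: 0% = median plate neutral-control signal and 100% = twice that signal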
#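 Test system: SR-BI-overexpressing, LDLR-lacking CHO cells; Also added: labelled HDL, 10 µg/mL; Measured by: bottom-read cell fluorescence after medium removal, ex 550/em 595 nm; Timing: 3 h uptake period with compound, 37 °C; Buffer or medium: F12, 0.5% BSA, 25 mM HEPES; Doses: single compound concentration, delivered by pin transfer.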
# Hep lipid drop = hepatic lipid droplet formation modulation; AML12 mouse hepatocytes, oleate lipid droplets, BODIPY imaging; inhibition, % at 6.5 µM; hit rate 0.4% among 240,000; AID 1656;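 active = lipid droplet intensity inhibited by at least 50%, with more than 500 cells counted; inconclusive = wells with under 300 cells, treated as cytotoxic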
#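 Assay system: AML12 hepatocytes (mouse) / Also added: 100 µM oleic acid challenge / Times: overnight treatment with compound plus oleate / Detection: high-content imaging of BODIPY-stained droplets and DAPI nuclei / Evaluation: % inhibition of lipid droplet signal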
# SR-BI HDL uptake = blocks mouse SR-BI lipid uptake from DiI-HDL | Q61009 | ldlA[mSR-BI] CHO cells, DiI-HDL uptake fluorescence, 3 h | inhibition, % at 12.5 µM | hit rate 0.96% among 320,000;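 active = mean replicate inhibition of at least 70% and a set share of replicates each scoring 70 or more; inconclusive = meets just one of the two criteria; inactive = fails both criteria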;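 also: 0% = median of neutral control wells and 100% = median of positive control wells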
# TLR9-MyD88 inh = inhibitors of human TLR9-MyD88 binding; hit rate 0.21% among 340,000; AID 504734; Q9NR96+Q99836; CHO BLA complementation TLR9-MyD88, CCF4 FRET ratio; inhibition, % at 4.98 µM;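 active = inhibition above the mean over all tested compounds plus 3 SD, cut at about 21% in these data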;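 also: 0% = DMSO only wells and 100% = clavulanate BLA inhibitor control wells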
# TLR4-MyD88 BLA = inhibitors of human TLR4-MyD88 binding | hit rate 0.18% among 200,000 | HeLa CL3-4 TLR4/MyD88 BLA complementation, FRET ratio | AID 861 | O00206+Q99836 | inhibition, % at 8.4 µM; in the data active = inhibition above about 25%;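 also: 0% = vehicle and 100% = reference inhibitor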
# NOD2-RIPK2 inh = blocks binding of human NOD2 to RIPK2 | O43353 | CHO BLA complementation NOD2-RIPK2, CCF4 ratio | inhibition, % at 4.98 µM | hit rate 0.38% among 360,000 | AID 624267; in the data active = inhibition above about 21%;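 also: 0% = vehicle only and 100% = reference blocker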
# DiI quench = quenches DiI-HDL fluorescence, an SR-BI assay artifact; shares compounds with SR-BI HDL uptake; cell-free DiI-HDL fluorescence quenching, 30 min; AC50, µM (top dose mostly 35 µM), for the others: at the highest dose activity change, negative = quenching; hit rate 20% among 470; AID 540326;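 active = quenching, a falling signal, with AC50 below a set limit tied to the top valid dose, actives reach about 32 µM in these data; inconclusive = no clear call, values can overlap the other calls; inactive = rising signal, and the rest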
# An asterisk follows results filed as active; ? = inconclusive; . = no result shown. Most compounds without a hit are left out; they make up all but 1.6% or so of the library.
SMILES,SR-BI DiI-HDL act,Hep lipid drop,SR-BI HDL uptake,TLR9-MyD88 inh,TLR4-MyD88 BLA,NOD2-RIPK2 inh,DiI quench
COc1ccc(C=C2C(=O)OC(C)(C)OC2=O)cc1OC,-18.4,-3.2,18.4,-1.6,.,-5.0,.
COc1cc(CNCCO)ccc1OCC(=O)Nc1ccc(Br)cc1,-2.2,0.5,2.2,0.9,1.7,3.6,.
COc1cccc(-c2c(-c3cc(OC)cc(OC)c3)n(C)c3ccc(-c4ccc5[nH]ccc5c4)cc23)c1,-63.2,.,63.2,-0.7,.,-5.3,.
CC1CN(c2oc(COc3ccc(Cl)cc3Cl)nc2C#N)CC(C)O1 (stereo unspecified),-80.9,-27.6,80.9*,-15.2,-13.0,0.9,1.0%
C=CCC1S/C(=N/N=C/c2cccs2)NC1=O (stereo unspecified),-10.2,2.6,10.2,1.6,-11.1,-6.8,.
CC1CCN(S(=O)(=O)c2ccc(NC(=O)CCN3C(=O)C4CC=CCC4C3=O)cc2)CC1 (stereo unspecified),-5.3,.,5.3,-2.4,.,-5.6,.
CCOCc1nnc(NC(=O)c2c(-c3ccccc3)noc2C)s1,-3.3,-3.5,3.3,-8.1,.,1.7,.
O=C(NCc1ccccc1Cl)C1CCN(C(=O)c2sccc2-n2cccc2)CC1,-72.9,-26.5,?,7.7,1.9,-0.9,-0.6%
COCCN1CCN(C(=O)C2CCC(=O)N(Cc3ccccc3OC)C2)CC1 (stereo unspecified),.,.,-12.7,-13.2,.,-6.5,.
COc1cccc2c(=O)n(CC(=O)Nc3cccc(F)c3)ccc12,5.7,.,-6.7,-1.9,13.3,-7.7,.
Cc1ccc(C(C)C)c(OCC(=O)NNC(=O)CC2OC(=O)c3ccccc32)c1 (stereo unspecified),18.1,.,-18.1,2.3,.,4.9,.
Cc1ccc(-c2cc3nc(-c4ccccc4)cc(N4CCC5(CC4)OCCO5)n3n2)cc1,-41.9,9.2,41.9,-35.4,-3.7,3.0,.
CCc1c(C)sc(NC(=O)c2ccoc2C)c1C(N)=O,-28.7,-11.9,28.7,-3.9,.,-7.1,.
C[C@@H]1COC(=O)[C@H](NC(=O)OCC2c3ccccc3-c3ccccc32)C/C=C\C[C@@H](CC(=O)N[C@H](CO)Cc2ccccc2)C(=O)N1,-80.6,.,80.6*,-7.0,.,-4.7,-9.0%
CC1CCN(C(=O)Cn2nnc(-c3cccs3)n2)CC1,19.0,-0.2,-19.0,10.6,8.5,-6.7,.
Cc1onc(-c2ccccc2)c1C(=O)NCC(O)c1ccccc1 (stereo unspecified),3.0,11.3,-3.0,-2.8,.,-7.8,.
COc1ccccc1N1CCN(C(=O)CCNS(=O)(=O)c2cc(Br)cnc2N)CC1,2.5,-2.1,-2.5,-4.3,.,-16.2,.
CC(=O)c1cccc(NC(=O)c2ccc3c(c2)CCN3S(=O)(=O)c2ccccc2)c1,-91.4,29.9,91.4*,6.4,.,0.9,1.0%
CC(=O)Nc1cccc(NC(=O)c2ccc3c(c2)CCN3S(=O)(=O)c2ccccc2)c1,-72.0,-2.1,?,1.6,.,4.3,0.2%
CC1CCCCC1NC(=O)COC(=O)CN1C(=O)c2ccccc2C1=O (stereo unspecified),1.6,.,-1.6,1.9,.,7.5,.
COc1ccc(NC(=O)c2c(Nc3ccccc3)sc(C(=O)c3ccc(F)cc3)c2N)cc1,-121.8,-78.7,121.8*,-5.8,5.1,-16.2,0.182µM*
CCc1ccc(NC(=O)C2CCCN(S(=O)(=O)c3ccc4[nH]c(=O)ccc4c3)C2)cc1 (stereo unspecified),-103.7,24.2,103.8*,9.1,.,-7.2,-2.6%
CC(C)OC(=O)c1cccc(C(=O)Nc2cccc(NC(=O)c3cccc(C(=O)OC(C)C)n3)n2)n1,-72.4,-15.7,72.4*,-7.3,-6.5,0.2,-4.4%
O=C(Nc1ccc(F)c(F)c1)C1=COCCO1,-1.9,.,1.9,1.9,.,-5.1,.
O=C(NC1CCCCC1)C(c1ccc2ncccc2c1)N(Cc1ccco1)C(=O)c1ccc2c(c1)OCCO2 (stereo unspecified),14.1,.,-14.1,-5.5,-6.3,-3.5,-2.3%

# Source: PubChem
